Here are results for nine compounds from ChEMBL document CHEMBL1133085, “Synthesis, antibacterial, and cytotoxic evaluation of certain 7-substituted norfloxacin derivatives” (2000).

What all share (assay type): functional
Assay [1] can be described thus: Mean value (average log GI50) over all cell lines tested. The procedure, abridged: (§1)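 NCI in vitro human tumour cell line panel screen. Growth inhibition is expressed as log GI₅₀ (M), the concentration reducing cell growth to 50% of controls. The mean is the average log GI₅₀ across all cell lines tested.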
For a further assay, the system named is UO-31. Kind of assay: In vitro inhibitory activity for human renal cancer cell line UO-31 was determined. The essentials: as §1
The next assay relates to CAKI-1. Kind of assay: In vitro inhibitory activity for human renal cancer cell line CAK-1 was determined. The procedure, abridged:
as §1

Another assay deals with Enterococcus faecalis. Kind of assay: In vitro antimicrobial activity against Enterococcus faecalis (vancomycin-resistant) was determined. The essentials: (§2)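 Broth dilution in tryptic soy broth with 7% calf serum against clinical isolates (vancomycin-resistant E. faecalis; erythromycin/ampicillin-resistant S. pneumoniae) at 1-5 × 10⁵ CFU/mL. DMSO serial dilutions were added 1:100, giving a top concentration of 300 µM and at most 1% DMSO. Incubated 20-72 h at 37 °C. MIC (µM) read by visual turbidity or microscopy. Vehicle and reference controls; duplicate.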

The next assay has as its system Escherichia coli. Kind of assay: In vitro antimicrobial activity against Escherichia coli was determined. The essentials: (§3)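 Broth microdilution MIC in nutrient broth with 1-5 × 10⁵ CFU/mL inoculum. Compounds were dissolved in 100% DMSO and serially diluted in DMSO, starting at 300 µM final with at most 1% DMSO. Plates were incubated at 37 °C for 20-72 h. MIC was read by visual turbidity or microscopy. Vehicle and reference controls were included, and tests were run in duplicate.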

For another assay, the system named is Klebsiella pneumoniae. Kind of assay: In vitro antimicrobial activity against Klebsiella pneumoniae was determined. The procedure, abridged:
as §3

A short description of assay [2]: In vitro antimicrobial activity against Mycobacterium ranae was determined. The essentials:
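MIC determined in brain heart infusion broth containing 1-5 × 10⁵ CFU/mL. Compounds in DMSO were serially diluted, starting at 300 µM final with 1% DMSO maximum. Incubation was at 37 °C for 20-72 h, with visual turbidity or microscope read-out. Vehicle and reference controls were included, and assays were run in duplicate.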

The next assay has as its system Pseudomonas aeruginosa. Kind of assay: In vitro antimicrobial activity against Pseudomonas aeruginosa was determined. The procedure, abridged:
as §3

In another assay the test system is Proteus vulgaris. Kind of assay: In vitro antimicrobial activity against Proteus vulgaris was determined. The procedure, abridged: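 MIC determined in Mueller-Hinton broth inoculated at 1-5 × 10⁵ CFU/mL. DMSO serial dilutions of compounds were used, with a top final concentration of 300 µM and DMSO at most 1%. Incubation was at 37 °C for 20-72 h. Growth was judged by turbidity or microscopy. Vehicle and reference controls were included, with duplicate assays.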

A further assay relates to Staphylococcus aureus. Kind of assay: In vitro antimicrobial activity against Staphylococcus aureus (methicillin-resistant) was determined. The essentials:
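MRSA in Mueller-Hinton broth at 1-5 × 10⁵ CFU/mL. Compound serial dilutions in 100% DMSO were added 1:100, giving a maximal test concentration of 300 µM and at most 1% DMSO. Plates were held 20-72 h at 37 °C. MIC (µM) was taken from visual turbidity or microscopic growth. Vehicle and reference-agent controls; run in duplicate.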

Assay [3] is described as follows: In vitro antimicrobial activity against […] (erythromycin and ampicillin-resistant) was determined. To be noted: Streptococcus pneumoniae. The procedure, abridged: as §2
For the next assay, the system named is RXF 393. The assay can be described thus: In vitro inhibitory activity for human renal cancer cell line RXF-393 was determined. The procedure, abridged:
as §1

Converted amounts (≈) assume the structure as drawn. Bounds are passed on as bounds.

A word on the GI50: it is the concentration at which growth is held to half of that of the control. A word on the MIC: it is the smallest concentration in the dilution series that meets the test's criterion for growth inhibition. Read a high MIC as a less susceptible organism.

`C=C1CC(CN2CCN(c3cc4c(cc3F)c(=O)c(C(=O)O)cn4CC)CC2)(c2ccc(OC)cc2)OC1=O` (configuration not stated): the Mean in [1] is given as -5.19. For the same compound, the GI50 in the assay with UO-31 was 2750 nM; in the assay with CAKI-1, 5130 nM.
The compound `CCn1cc(C(=O)O)c(=O)c2cc(F)c(N3CCN(C/C(=N/O)c4ccc(F)cc4)CC3)cc21` came in with a Mean in assay [1] of -4.67. The MIC in the assay on Enterococcus faecalis is more than 200 µM; in the assay with Escherichia coli, 6.38 µM (≈ 3 µg/mL); in the assay with Klebsiella pneumoniae it was 0.21 µM (≈ 0.0988 µg/mL); in [2], more than 200 µM; against Pseudomonas aeruginosa, more than 200 µM; against Proteus vulgaris, 6.38 µM (≈ 3 µg/mL). Besides, the MIC against Staphylococcus aureus is 2.13 µM (≈ 1 µg/mL); in assay [3], more than 200 µM. Moreover, the GI50 is 170 nM in the assay with RXF 393, 132 nM in the assay on UO-31 and 1910 nM in the assay with CAKI-1.
`CCn1cc(C(=O)O)c(=O)c2cc(F)c(N3CCN(C/C(=N\O)c4ccc(Cl)cc4)CC3)cc21` returned a Mean in assay [1] of -5.03. Also, the MIC in the assay with Enterococcus faecalis is more than 200 µM; against Escherichia coli, 6.16 µM (≈ 3 µg/mL); with Klebsiella pneumoniae, 0.21 µM (≈ 0.102 µg/mL); in [2], more than 200 µM; against Pseudomonas aeruginosa it was more than 200 µM; in the assay with Proteus vulgaris, 6.16 µM (≈ 3 µg/mL). In addition, the MIC (in the assay on Staphylococcus aureus; in [3]) was more than 200 µM throughout. In addition, the GI50 was 724 nM in the assay on RXF 393, 28.8 nM with UO-31 and 398 nM in the assay with CAKI-1.
In turn, `CCn1cc(C(=O)O)c(=O)c2cc(F)c(N3CCN(C/C(C)=N/O)CC3)cc21` showed a Mean in assay [1] of more than -4. Besides, the MIC in the assay on Enterococcus faecalis came to 30 µM (≈ 11.7 µg/mL); against Escherichia coli, 0.51 µM (≈ 0.199 µg/mL); with Klebsiella pneumoniae it was 0.13 µM (≈ 0.0508 µg/mL); in assay [2], 32 µM (≈ 12.5 µg/mL); against Pseudomonas aeruginosa it was 16 µM (≈ 6.25 µg/mL); in the assay on Proteus vulgaris, 2 µM (≈ 0.781 µg/mL). The figures for the MIC (against Staphylococcus aureus; in assay [3]) were 0.51 µM (≈ 0.199 µg/mL) and 30 µM (≈ 11.7 µg/mL), respectively. In addition, the GI50 is more than 100000 nM in the assay with RXF 393, 39800 nM in the assay with UO-31 and more than 100000 nM in the assay with CAKI-1.
Consider `CCn1cc(C(=O)O)c(=O)c2cc(F)c(N3CCN(CC(=O)c4ccc(OC)cc4)CC3)cc21`, for which the MIC in the assay on Enterococcus faecalis is more than 200 µM; against Escherichia coli, 0.83 µM (≈ 0.388 µg/mL); in the assay with Klebsiella pneumoniae, 0.053 µM (≈ 0.0248 µg/mL); in assay [2], more than 200 µM; against Pseudomonas aeruginosa, 13.4 µM (≈ 6.26 µg/mL); against Proteus vulgaris, 0.83 µM (≈ 0.388 µg/mL). The MIC with Staphylococcus aureus was 6.7 µM (≈ 3.13 µg/mL); in assay [3], more than 200 µM.
With `C=C1CC(CN2CCN(c3cc4c(cc3F)c(=O)c(C(=O)O)cn4CC)CC2)(c2ccccc2)OC1=O` (configuration not stated), the Mean in [1] is listed as -5.47. Moreover, the MIC in the assay with Escherichia coli was 98.9 µM (≈ 50 µg/mL); against Klebsiella pneumoniae it was 12.4 µM (≈ 6.27 µg/mL); in assay [2], more than 200 µM; with Pseudomonas aeruginosa, more than 200 µM; against Proteus vulgaris, more than 200 µM; in the assay with Staphylococcus aureus, 1.54 µM (≈ 0.779 µg/mL). For the same compound, the GI50 in the assay with UO-31 was 1580 nM; in the assay with CAKI-1, 1860 nM.
`CCn1cc(C(=O)O)c(=O)c2cc(F)c(N3CCNCC3)cc21` [NORFLOXACIN]: the MIC in the assay on Enterococcus faecalis stood at 9.8 µM (≈ 3.13 µg/mL); in the assay on Escherichia coli, 0.63 µM (≈ 0.201 µg/mL); in the assay on Klebsiella pneumoniae it was 0.041 µM (≈ 0.0131 µg/mL); in assay [2], 9.8 µM (≈ 3.13 µg/mL); against Pseudomonas aeruginosa, 1.22 µM (≈ 0.39 µg/mL); in the assay on Proteus vulgaris it was 0.16 µM (≈ 0.0511 µg/mL). Further, the MIC was found to be 4.89 µM (≈ 1.56 µg/mL) against Staphylococcus aureus and 19.6 µM (≈ 6.26 µg/mL) in assay [3].
Compound `CCn1cc(C(=O)O)c(=O)c2cc(F)c(N3CCN(C/C(=N\O)c4ccc(OC)cc4)CC3)cc21` returned a Mean in assay [1] of -4.5. In addition, the MIC against Enterococcus faecalis worked out at 3.23 µM (≈ 1.56 µg/mL); in the assay on Escherichia coli, 1.62 µM (≈ 0.782 µg/mL); against Klebsiella pneumoniae it was 0.027 µM (≈ 0.013 µg/mL); in assay [2], 104 µM (≈ 50.2 µg/mL); against Pseudomonas aeruginosa it was 25.9 µM (≈ 12.5 µg/mL); against Proteus vulgaris it was 3.23 µM (≈ 1.56 µg/mL). Moreover, the values for the MIC (against Staphylococcus aureus; in assay [3]) were 0.41 µM (≈ 0.198 µg/mL) and 13 µM (≈ 6.27 µg/mL), respectively. Also, the values for the GI50 in the assay on UO-31 and in the assay on CAKI-1 were 550 nM and 6920 nM, respectively.
Consider `CCn1cc(C(=O)O)c(=O)c2cc(F)c(N3CCN(C/C(=N/O)c4ccccc4)CC3)cc21`, for which the Mean in assay [1] is on record as -4.53. Further, the MIC was more than 200 µM in the assay on Enterococcus faecalis; 0.86 µM (≈ 0.389 µg/mL) in the assay on Escherichia coli; 0.22 µM (≈ 0.0995 µg/mL) against Klebsiella pneumoniae; 55.3 µM (≈ 25 µg/mL) in [2]; 13.8 µM (≈ 6.24 µg/mL) with Pseudomonas aeruginosa; 3.45 µM (≈ 1.56 µg/mL) in the assay with Proteus vulgaris. Also, the MIC in the assay on Staphylococcus aureus was 0.44 µM (≈ 0.199 µg/mL); in assay [3], more than 200 µM. Moreover, the figures for the GI50 in the assay with RXF 393, in the assay with UO-31 and in the assay on CAKI-1 were 36300 nM, 309 nM and 32400 nM, respectively.
